Experimental data taken from ChEMBL document CHEMBL4616723, “Discovery of Antibacterials That Inhibit Bacterial RNA Polymerase Interactions with Sigma Factors” (J Med Chem, 2020).
Converted amounts (≈) assume the structure as drawn.

How the values were obtained:
[1] = system: HepG2; assay: Cytotoxicity against human HepG2 cells after 48 to 72 hrs by MTT assay; assay type: cell-based
[2] = system: Staphylococcus epidermidis; assay: Antibacterial activity against Staphylococcus epidermidis ATCC 12228 after 20 hrs by CLSI based-broth microdilution method; assay type: functional; settings: ATCC 12228, 20 h
[3] = system: A549; assay: Cytotoxicity against human A549 cells after 48 to 72 hrs by MTT assay; assay type: cell-based
[4] = system: Streptococcus agalactiae; assay: Antibacterial activity against Streptococcus agalactiae ATCC 12386 after 20 hrs by CLSI based-broth microdilution method; assay type: functional; settings: ATCC 12386, 20 h
[5] = system: Enterobacter cloacae; assay: Antibacterial activity against Enterobacter cloacae ATCC 13047 after 20 hrs by CLSI based-broth microdilution method; assay type: functional; settings: subsp. cloacae ATCC 13047, 20 h
[6] = system: Enterococcus faecalis; assay: Antibacterial activity against Enterococcus faecalis ATCC 19433 after 20 hrs by CLSI based-broth microdilution method; assay type: functional; settings: ATCC 19433, 20 h
[7] = system: Staphylococcus aureus; assay: Antibacterial activity against Staphylococcus aureus ATCC 25923 after 20 hrs by CLSI based-broth microdilution method; assay type: functional; settings: ATCC 25923, 20 h
[8] = Therapeutic index, ratio of CC50 for human HepG2 cells to MIC for Streptococcus pneumoniae ATCC 49619; assay type: toxicity; settings: read-out: TI
[9] = Therapeutic index, ratio of CC50 for human A549 cells to MIC for Streptococcus pneumoniae ATCC 49619; assay type: toxicity; settings: read-out: TI
[10] = system: Escherichia coli; assay: Antibacterial activity against Escherichia coli ATCC 25922 after 20 hrs by CLSI based-broth microdilution method; assay type: functional; settings: ATCC 25922, 20 h
[11] = system: Staphylococcus saprophyticus; assay: Antibacterial activity against Staphylococcus saprophyticus ATCC 15305 after 20 hrs by CLSI based-broth microdilution method; assay type: functional; settings: subsp. saprophyticus ATCC 15305, 20 h
[12] = system: Streptococcus pyogenes; assay: Antibacterial activity against Streptococcus pyogenes ATCC 19615 after 20 hrs by CLSI based-broth microdilution method; assay type: functional; settings: ATCC 19615, 20 h
[13] = system: Klebsiella pneumoniae; assay: Antibacterial activity against Klebsiella pneumoniae ATCC 700603 after 20 hrs by CLSI based-broth microdilution method; assay type: functional; settings: ATCC 700603, 20 h
[14] = Haemolytic activity in human erythrocytes at 0.1 to 10 ug/ml relative to control; assay type: ADME, cell-based, Erythrocyte; settings: read-out: Activity
Outline: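 Human erythrocytes washed in 150 mM NaCl, resuspended in PBS pH 7.4 (2% blood); compound at final 0.1, 1 and 10 μg/mL (0.5% DMSO) for 45 min at 37 °C, n = 6; spun at 500g, 4 °C; supernatant absorbance read at 540 nm; 1% Triton X-100 as positive and PBS as negative control; % lysis calculated.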

[15] = system: Staphylococcus aureus; assay: Antibacterial activity against Staphylococcus aureus ATCC 29213 after 20 hrs by CLSI based-broth microdilution method; assay type: functional; settings: ATCC 29213, 20 h
[16] = Inhibition of N-terminal SmBiT-fused Bacillus subtilis RNAP subunit beta' CH region expressed in Escherichia coli BL21(DE3)pLysS interaction with C- terminal LgBiT-fused Bacillus subtilis RNA polymerase sigma factor SigA expressed in Escherichia coli BL21(DE3)pLysS preincubated for 10 mins followed by RNA polymerase sigma factor SigA addition and measured after 10 mins by nano-glo luciferase assay
Outline: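 Split-luciferase complementation in PBS: N-SmBiT-CH (2.5 μM stock) mixed with compound at desired concentrations, 10 min at 37 °C. C-LgBiT-σA (2.5 μM stock) then added, another 10 min at 37 °C. Equal volume of Nano-Glo substrate added and luminescence read. No-drug control included. Run in triplicate with technical repeats.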

[17] = system: Pseudomonas aeruginosa; assay: Antibacterial activity against Pseudomonas aeruginosa ATCC 27853 after 20 hrs by CLSI based-broth microdilution method; assay type: functional; settings: ATCC 27853, 20 h
[18] = system: Acinetobacter baumannii; assay: Antibacterial activity against Acinetobacter baumannii ATCC 19606 after 20 hrs by CLSI based-broth microdilution method; assay type: functional; settings: ATCC 19606 = CIP 70.34 = JCM 6841, 20 h
[19] = system: Streptococcus pneumoniae; assay: Antibacterial activity against Streptococcus pneumoniae ATCC 49619 after 20 hrs by CLSI based-broth microdilution method; assay type: functional; settings: ATCC 49619, 20 h
[20] = system: Streptococcus pneumoniae; assay: Antibacterial activity against Streptococcus pneumoniae ATCC 49619 after 16 to 20 hrs by CLSI based-broth microdilution method; assay type: functional
[21] = Apparent permeability across apical to basolateral membrane in human Caco2 cells at 10 ug/ml by LC-MS/MS analysis; assay type: ADME, cell-based; settings: Caco-2
Outline: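 Caco-2 monolayers grown 21–28 days on Transwell polycarbonate membranes, TEER ≥165 Ω cm2; preincubated 20 min at 37 °C in transport buffer; apical-to-basolateral transport only, pH 7.4 on both sides; receiver sampled over time under sink conditions; concentrations measured by LC–MS/MS.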

[22] = system: Staphylococcus aureus; assay: Effect on total RNA level in Staphylococcus aureus ATCC 29213 at 1/4 to 1/8 times MIC by fluorimetric method; assay type: functional
[23] = Inhibition of Escherichia coli RNAP/sigma-70 protein-protein interaction assessed as reduction in RNA synthesis preincubated for 10 mins followed by sigma-70/DNA template/AGU/ApU/alpha [32P]GTP addition and measured after 10 mins by phosphorimaging analysis

SMILES | CC50 [1] | MIC [2] | CC50 [3] | MIC [4] | MIC [5] | MIC [6] | MIC [7] | selectivity ratio [8] | selectivity ratio [9] | MIC [10] | MIC [11] | MIC [12] | MIC [13] | MIC [15] | IC50 [16] | MIC [17] | MIC [18] | MIC [19] | also measured
O=C(O)c1ccc(Cl)c(NCc2ccc(Sc3ccc(Cl)c(Cl)c3)c([N+](=O)[O-])c2)c1 | 110 µM | 4 µg/mL (≈ 8.27 µM) | 116 µM | 4 µg/mL (≈ 8.27 µM) | > 256 µg/mL | 4 µg/mL (≈ 8.27 µM) | 8 µg/mL (≈ 16.5 µM) | 27 | 28 | > 256 µg/mL | 4 µg/mL (≈ 8.27 µM) | 4 µg/mL (≈ 8.27 µM) | > 256 µg/mL | 8 µg/mL (≈ 16.5 µM) | 15 µM | > 256 µg/mL | > 256 µg/mL |  | hemolysis [14]: < 10%
Nc1ccccc1Sc1ccc(C(=O)Nc2ccc(C(=O)O)cc2)cc1[N+](=O)[O-] |  |  |  |  | > 256 µg/mL |  |  |  |  | > 256 µg/mL |  |  | > 256 µg/mL |  | 97 µM | > 256 µg/mL | > 256 µg/mL | 256 µg/mL (≈ 625 µM) | 
O=C(O)c1c(Cl)cccc1NCc1ccc(Sc2ccc(Cl)c(Cl)c2)c([N+](=O)[O-])c1 | 97.7 µM | 4 µg/mL (≈ 8.27 µM) | 93.3 µM | 4 µg/mL (≈ 8.27 µM) | > 256 µg/mL | 8 µg/mL (≈ 16.5 µM) | 8 µg/mL (≈ 16.5 µM) | 12 | 11 | > 256 µg/mL | 8 µg/mL (≈ 16.5 µM) | 2 µg/mL (≈ 4.13 µM) | > 256 µg/mL | 8 µg/mL (≈ 16.5 µM) | 25.1 µM | > 256 µg/mL | > 256 µg/mL |  | 
Nc1cc(Cl)ccc1Sc1ccc(C(=O)c2ccccc2C(=O)O)cc1[N+](=O)[O-] |  |  |  |  | > 256 µg/mL |  |  |  |  | > 256 µg/mL |  |  | > 256 µg/mL |  |  | > 256 µg/mL | > 256 µg/mL |  | MIC [20]: 64 µg/mL (≈ 149 µM)
CN[C@H](CC(C)C)C(=O)N[C@H]1C(=O)N[C@@H](CC(N)=O)C(=O)N[C@H]2C(=O)N[C@H]3C(=O)N[C@H](C(=O)N[C@H](C(=O)O)c4cc(O)cc(O)c4-c4cc3ccc4O)[C@H](O)c3ccc(c(Cl)c3)Oc3cc2cc(c3O[C@@H]2O[C@H](CO)[C@@H](O)[C@H](O)[C@H]2O[C@H]2C[C@](C)(N)[C@H](O)[C@H](C)O2)Oc2ccc(cc2Cl)[C@H]1O [VANCOMYCIN] |  |  |  | 1 µg/mL (≈ 0.69 µM) |  | 1 µg/mL (≈ 0.69 µM) |  |  |  |  | 1 µg/mL (≈ 0.69 µM) | 1 µg/mL (≈ 0.69 µM) |  |  |  |  |  | 1 µg/mL (≈ 0.69 µM) | 
O=C(O)c1cc(NCc2ccc(Sc3ccc(Cl)c(Cl)c3)c([N+](=O)[O-])c2)ccc1Cl |  |  |  |  | > 256 µg/mL |  |  |  |  | > 256 µg/mL |  |  | > 256 µg/mL |  |  | > 256 µg/mL | > 256 µg/mL | 256 µg/mL (≈ 529 µM) | 
O=C(O)c1ccccc1C(=O)c1ccc(Sc2ccc(Cl)c(Cl)c2)c([N+](=O)[O-])c1 | 63.8 µM | 16 µg/mL (≈ 35.7 µM) | 76.7 µM | 16 µg/mL (≈ 35.7 µM) | > 256 µg/mL | 32 µg/mL (≈ 71.4 µM) | 16 µg/mL (≈ 35.7 µM) | 7 | 9 | > 256 µg/mL | 32 µg/mL (≈ 71.4 µM) | 16 µg/mL (≈ 35.7 µM) | > 256 µg/mL | 16 µg/mL (≈ 35.7 µM) |  | > 256 µg/mL | > 256 µg/mL |  | Papp A→B at 10 ug/ml [21]: 35 ×10⁻⁶ cm/s; MIC [20]: 8 µg/mL (≈ 17.8 µM); MIC [22]: > 256 µg/mL; IC50 [23]: 20.4 µM; hemolysis [14]: < 10%
O=C(O)c1cccc(NC(=O)c2ccc(Sc3ccc(Cl)c(Cl)c3)c([N+](=O)[O-])c2)c1 |  |  |  |  | > 256 µg/mL |  |  |  |  | > 256 µg/mL |  |  | > 256 µg/mL |  |  | > 256 µg/mL | > 256 µg/mL | 256 µg/mL (≈ 553 µM) | 
Nc1ccccc1Sc1ccc(C(=O)c2ccccc2C(=O)O)cc1[N+](=O)[O-] |  | > 256 µg/mL |  | > 256 µg/mL | > 256 µg/mL | 256 µg/mL (≈ 649 µM) | > 256 µg/mL |  |  | > 256 µg/mL | 256 µg/mL (≈ 649 µM) | 256 µg/mL (≈ 649 µM) | > 256 µg/mL | > 256 µg/mL |  | > 256 µg/mL | > 256 µg/mL |  | 
